A short description of data set [1]: Partition coefficient by Shake flask method. The data set is classed as physicochemical. The settings on record: octanol/water. Summed up: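 1 mg compound dissolved in 0.1 M phosphate buffer pH 7.40 as stock; absorbance read at 325 nm before partitioning. 3 mL stock stirred vigorously with phosphate buffer-saturated n-octanol (20–300 mL) at room temperature for 2 h. Aqueous phase absorbance at 325 nm measured after phase separation; P_oct calculated from pre/post absorbance.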

A short description of data set [2]: Radiosensitizing activity at hypoxic mouse EMT6/KU cells assessed as enhancement ratio relative to etanidazole. The data set is classed as functional.

Molecules are shown by their SMILES.

For the molecule `CN(CCO[C@H]1O[C@H](CO)[C@@H](O)[C@H](O)[C@@H]1O)C(=O)Cn1ccnc1[N+](=O)[O-]`, the P (partition coefficient) in data set [1] is less than 0.01. The Ratio in data set [2] stood at 1.41.

Consider `CC(=O)OC[C@H]1O[C@H](OCCN(C)C(=O)Cn2ccnc2[N+](=O)[O-])[C@@H](OC(C)=O)[C@@H](OC(C)=O)[C@@H]1OC(C)=O`, for which, in data set [1], the P (partition coefficient) came to 0.0697. The Ratio in data set [2] is 1.88.

In data set [1], `CC(=O)OC[C@H]1O[C@@H](OCCN(C)C(=O)Cn2ccnc2[N+](=O)[O-])[C@H](OC(C)=O)[C@@H](OC(C)=O)[C@H]1OC(C)=O` gave a P (partition coefficient) of 0.0355. Moreover, the Ratio in data set [2] is 1.63.

In turn, `CN(CCO)C(=O)Cn1ccnc1[N+](=O)[O-]` gave a P (partition coefficient) in data set [1] of 0.056. Also, the Ratio in data set [2] stood at 1.75.

In the case of `CC(=O)N[C@H]1[C@H](OCCN(C)C(=O)Cn2ccnc2[N+](=O)[O-])O[C@H](CO)[C@H](O)[C@@H]1O`, the P (partition coefficient) in data set [1] is less than 0.01. For the same molecule, the Ratio in data set [2] was determined as 1.43.

For the molecule `CN(CCO[C@@H]1O[C@H](CO)[C@@H](O)[C@H](O)[C@H]1O)C(=O)Cn1ccnc1[N+](=O)[O-]`, the P (partition coefficient) in data set [1] was less than 0.01. Besides, the Ratio in data set [2] amounted to 1.33.

As for `CN(CCO[C@@H]1O[C@H](CO)[C@H](O)[C@H](O)[C@H]1O)C(=O)Cn1ccnc1[N+](=O)[O-]`, the P (partition coefficient) in data set [1] was less than 0.01. Also, the Ratio in data set [2] turned out to be 1.4.

The molecule `CC(=O)N[C@H]1[C@H](OCCN(C)C(=O)Cn2ccnc2[N+](=O)[O-])O[C@H](COC(C)=O)[C@H](OC(C)=O)[C@@H]1OC(C)=O` displayed a P (partition coefficient) in data set [1] of 0.051. Moreover, the Ratio in data set [2] worked out at 1.47.

In data set [1], `CC(=O)OC[C@H]1O[C@@H](OCCN(C)C(=O)Cn2ccnc2[N+](=O)[O-])[C@H](OC(C)=O)[C@@H](OC(C)=O)[C@@H]1OC(C)=O` displayed a P (partition coefficient) of 0.105. In addition, the Ratio in data set [2] is given as 2.3.

These data come from ChEMBL document CHEMBL1142307, “Design, synthesis, and radiosensitizing activities of sugar-hybrid hypoxic cell radiosensitizers” (Bioorg Med Chem, 2008).
